Experimental data published in ChEMBL document CHEMBL1955828, “Anti-mycobacterial activities of some cationic and anionic calix[4]arene derivatives” (Bioorg Med Chem, 2012).
In brackets after ≈: the same amount, converted by molar mass.

Key:
[1] = tested on: Mycobacterium tuberculosis; test: Antimycobacterial activity against Mycobacterium tuberculosis H37Rv after 6 days by MTT assay; type: functional, organism-based; details: 144 h
Method in brief: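 Twofold serial compound dilutions in Middlebrook 7H9 broth were inoculated with bacterial suspension in 7H9 (H37Rv, or INH-resistant MYC5165) and incubated 6 days. MTT (1 mg/mL) was then added, followed by 1 more day of incubation, solubilisation buffer, and OD read at 570 nm. MIC was the lowest concentration inhibiting growth relative to untreated bacilli, and IC50 was also determined.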

[2] = tested on: Mycobacterium tuberculosis; test: Antimycobacterial activity against Mycobacterium tuberculosis H37Rv at 1 uM after 6 days by MTT assay; type: functional; details: 144 h, read-out: GI
[3] = tested on: Mycobacterium tuberculosis; test: Antimycobacterial activity against Mycobacterium tuberculosis H37Rv at 10 uM after 6 days by MTT assay; type: functional; details: 144 h, read-out: GI
[4] = tested on: Escherichia coli; test: Antibacterial activity against Escherichia coli ATCC 25922 by microdilution method; type: functional
[5] = tested on: Pseudomonas aeruginosa; test: Antibacterial activity against Pseudomonas aeruginosa ATCC 27853 by microdilution method; type: functional
[6] = tested on: Staphylococcus aureus; test: Antibacterial activity against Staphylococcus aureus ATCC 25923 by microdilution method; type: functional
[7] = tested on: Enterococcus faecalis; test: Antibacterial activity against Enterococcus faecalis ATCC 29212 by microdilution method; type: functional
[8] = Cytotoxicity against human MRC5 cells by MTT assay; type: cell-based

| Structure (SMILES) | MIC [1] | inhibition of growth at 1 µM [2] | inhibition of growth at 10 µM [3] | other results |
| --- | --- | --- | --- | --- |
| Cc1ccnc(-c2cc(C)ccn2)c1 | 136 µM (≈ 25 µg/mL) |  |  |  |
| Cc1cccc(-c2cccc(COc3c4cc(S(=O)(=O)O)cc3Cc3cc(S(=O)(=O)O)cc(c3O)Cc3cc(S(=O)(=O)O)cc(c3OCc3cccc(-c5cccc(C)n5)n3)Cc3cc(S(=O)(=O)O)cc(c3O)C4)n2)n1 | > 50 µM |  |  |  |
| Cc1csc(-c2nc(COc3c4cc(S(=O)(=O)O)cc3Cc3cc(S(=O)(=O)O)cc(c3O)Cc3cc(S(=O)(=O)O)cc(c3OCc3csc(-c5nc(C)cs5)n3)Cc3cc(S(=O)(=O)O)cc(c3O)C4)cs2)n1 | > 50 µM |  |  |  |
| Cc1cccc(-c2cccc(COc3c4cc(CC(=O)O)cc3Cc3cc(CC(=O)O)cc(c3O)Cc3cc(CC(=O)O)cc(c3OCc3cccc(-c5cccc(C)n5)n3)Cc3cc(CC(=O)O)cc(c3O)C4)n2)n1 | > 50 µM |  |  |  |
| Cc1cccc(-c2cccc(COc3c4cc(CP(=O)(O)O)cc3Cc3cc(CP(=O)(O)O)cc(c3O)Cc3cc(CP(=O)(O)O)cc(c3OCc3cccc(-c5cccc(C)n5)n3)Cc3cc(CP(=O)(O)O)cc(c3O)C4)n2)n1 | 50 µM (≈ 58.2 µg/mL) |  |  | IC50 [1]: 12400 nM |
| NCCc1cc2c(O)c(c1)Cc1cc(CCN)cc(c1O)Cc1cc(CCN)cc(c1O)Cc1cc(CCN)cc(c1O)C2 | 3.2 µM (≈ 1.91 µg/mL) | 27% | 76% | IC50 [1]: 400 nM |
| Cc1cccc(-c2cccc(COc3c4cc(CCN)cc3Cc3cc(CCN)cc(c3O)Cc3cc(CCN)cc(c3OCc3cccc(-c5cccc(C)n5)n3)Cc3cc(CCN)cc(c3O)C4)n2)n1 |  | 7% | 0% |  |
| Cc1csc(-c2nc(COc3c4cc(CCN)cc3Cc3cc(CCN)cc(c3O)Cc3cc(CCN)cc(c3OCc3csc(-c5nc(C)cs5)n3)Cc3cc(CCN)cc(c3O)C4)cs2)n1 |  | 25% | 19% |  |
| Cc1ccc(-c2ccc(COc3c4cc(CCN)cc3Cc3cc(CCN)cc(c3O)Cc3cc(CCN)cc(c3OCc3ccc(-c5ccc(C)cn5)nc3)Cc3cc(CCN)cc(c3O)C4)cn2)nc1 | 0.8 µM (≈ 0.769 µg/mL) | 63% | 81% | IC50 [1]: 200 nM |
| Cc1cccc(-c2cccc(COc3c4cc(CCNC(=N)N)cc3Cc3cc(CCNC(=N)N)cc(c3O)Cc3cc(CCNC(=N)N)cc(c3OCc3cccc(-c5cccc(C)n5)n3)Cc3cc(CCNC(=N)N)cc(c3O)C4)n2)n1.O=C(O)C(F)(F)F |  | 7% | 10% | MIC [4]: 4 µg/mL; MIC [5]: 4 µg/mL; MIC [6]: 4 µg/mL; MIC [7]: 4 µg/mL |
| Cc1ccc(-c2ccc(COc3c4cc(CCNC(=N)N)cc3Cc3cc(CCNC(=N)N)cc(c3O)Cc3cc(CCNC(=N)N)cc(c3OCc3ccc(-c5ccc(C)cn5)nc3)Cc3cc(CCNC(=N)N)cc(c3O)C4)cn2)nc1.O=C(O)C(F)(F)F | 0.8 µM | 62% | 98% | IC50 [1]: 50 nM; CC50 [8]: 128 µg/mL; MIC [4]: 4 µg/mL; MIC [5]: 4 µg/mL; MIC [6]: 4 µg/mL; MIC [7]: 4 µg/mL |
| Cc1csc(-c2nc(COc3c4cc(CCNC(=N)N)cc3Cc3cc(CCNC(=N)N)cc(c3O)Cc3cc(CCNC(=N)N)cc(c3OCc3csc(-c5nc(C)cs5)n3)Cc3cc(CCNC(=N)N)cc(c3O)C4)cs2)n1.O=C(O)C(F)(F)F | 1.6 µM | 54% | 90% | IC50 [1]: 400 nM; CC50 [8]: 16 µg/mL; MIC [4]: 4 µg/mL; MIC [5]: 4 µg/mL; MIC [6]: 4 µg/mL; MIC [7]: 4 µg/mL |
| N=C(N)NCCc1cc2c(O)c(c1)Cc1cc(CCNC(=N)N)cc(c1O)Cc1cc(CCNC(=N)N)cc(c1O)Cc1cc(CCNC(=N)N)cc(c1O)C2.O=C(O)C(F)(F)F | 0.8 µM | 73% | 97% | IC50 [1]: 250 nM; CC50 [8]: 256 µg/mL; MIC [4]: 4 µg/mL; MIC [5]: 4 µg/mL; MIC [6]: 4 µg/mL; MIC [7]: 4 µg/mL |
| O=C(O)Cc1cc2c(O)c(c1)Cc1cc(CC(=O)O)cc(c1O)Cc1cc(CC(=O)O)cc(c1O)Cc1cc(CC(=O)O)cc(c1O)C2 |  | 0% | 7% |  |
| O=P(O)(O)Cc1cc2c(O)c(c1)Cc1cc(CP(=O)(O)O)cc(c1O)Cc1cc(CP(=O)(O)O)cc(c1O)Cc1cc(CP(=O)(O)O)cc(c1O)C2 |  | 0% | 5% |  |
| O=S(=O)(O)c1cc2c(O)c(c1)Cc1cc(S(=O)(=O)O)cc(c1O)Cc1cc(S(=O)(=O)O)cc(c1O)Cc1cc(S(=O)(=O)O)cc(c1O)C2 |  | 0% | 0% |  |
| Cc1csc(-c2nc(COc3c4cc(CC(=O)O)cc3Cc3cc(CC(=O)O)cc(c3O)Cc3cc(CC(=O)O)cc(c3OCc3csc(-c5nc(C)cs5)n3)Cc3cc(CC(=O)O)cc(c3O)C4)cs2)n1 | > 50 µM |  |  |  |
| Cc1csc(-c2nc(COc3c4cc(CP(=O)(O)O)cc3Cc3cc(CP(=O)(O)O)cc(c3O)Cc3cc(CP(=O)(O)O)cc(c3OCc3csc(-c5nc(C)cs5)n3)Cc3cc(CP(=O)(O)O)cc(c3O)C4)cs2)n1 | 50 µM (≈ 59.5 µg/mL) |  |  |  |
| O=C(O)c1cn(C2CC2)c2cc(N3CCNCC3)c(F)cc2c1=O [CIPROFLOXACIN] | 2.5 µM (≈ 0.828 µg/mL) |  |  |  |
| c1ccc(-c2ccccn2)nc1 [DIPYRIDYL] | 160 µM (≈ 25 µg/mL) |  |  |  |
| CC[C@@H](CO)NCCN[C@@H](CC)CO [ETHAMBUTOL] | 9.8 µM (≈ 2 µg/mL) |  | 65% |  |
| CCc1cc(C(N)=S)ccn1 [ETHIONAMIDE] | 9 µM (≈ 1.5 µg/mL) |  |  |  |
| NNC(=O)c1ccncc1 [ISONIAZID] | 0.6 µM (≈ 0.0823 µg/mL) |  |  |  |
| CO[C@H]1/C=C/O[C@@]2(C)Oc3c(C)c(O)c4c(O)c(c(/C=N/N5CCN(C)CC5)c(O)c4c3C2=O)NC(=O)/C(C)=C\C=C\[C@H](C)[C@H](O)[C@@H](C)[C@@H](O)[C@@H](C)[C@H](OC(C)=O)[C@@H]1C [RIFAMPIN] | 0.24 µM (≈ 0.198 µg/mL) |  |  |  |
| CN[C@@H]1[C@H](O[C@H]2[C@H](O[C@H]3[C@H](O)[C@@H](O)[C@H](N=C(N)N)[C@@H](O)[C@@H]3N=C(N)N)O[C@@H](C)[C@]2(O)C=O)O[C@@H](CO)[C@H](O)[C@H]1O [STREPTOMYCIN] | 0.7 µM (≈ 0.407 µg/mL) |  |  |  |
